# MC4R antagonist = MC4R antagonists of cAMP signaling, primary screen, cell-based, TR-FRET, antagonist arm of biased-ligand search | AID 540295, 2011 | 360,000 compounds, 0.48% hits | inhibition, % at 6.5 µM | MC4R-expressing cells, MTII-stimulated cAMP, LANCE TR-FRET;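 active means inhibition above its plate's cutoff, the mean of tested wells on that plate plus 3 SD, cut at about 29% in these data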;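 further: 0% = Melanotan II alone and 100% = Melanotan II plus saturating MCL0020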
# Target sequence (P32245 whole entry, looked up): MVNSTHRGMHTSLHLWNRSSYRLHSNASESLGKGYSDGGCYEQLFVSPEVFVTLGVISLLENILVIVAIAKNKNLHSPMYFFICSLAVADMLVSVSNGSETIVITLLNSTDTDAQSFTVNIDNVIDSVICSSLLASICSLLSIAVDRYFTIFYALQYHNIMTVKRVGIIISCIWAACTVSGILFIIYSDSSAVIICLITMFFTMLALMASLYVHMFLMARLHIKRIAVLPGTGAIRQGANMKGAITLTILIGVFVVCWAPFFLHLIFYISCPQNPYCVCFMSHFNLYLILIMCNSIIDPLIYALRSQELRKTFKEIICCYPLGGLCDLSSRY
#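 Test system: U2OS cells stably expressing human melanocortin 4 receptor (MC4R); also added: Melanotan II challenge; compound: 6.5 µM single dose; timing: 30-min compound preincubation, 1-h Melanotan II challenge, 1-h detection, room temperature; signal: Eu-cAMP/anti-cAMP TR-FRET, emission 671 nm; repeats: one well per compound, no replicates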
# NTR1 ag = agonists of human NTR1, primary screen, imaging, U2OS cells, beta-arrestin-GFP, high content; 330,000 compounds, 0.17% hits; NTR1-U2OS beta-arrestin-GFP spot imaging, agonist mode; Neurotensin receptor type 1 (Homo sapiens), P30989; AID 493036, 2011; activation, % at 20 µM;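 active means activation at or above 40% of the spot to cytoplasm intensity ratio, with at least 20 cells analyzed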;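 further: 0% = DMSO without peptide and 100% = 100 nM NTR1 peptide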
# AI-2 QS mod = Vibrio harveyi AI-2 quorum sensing modulators, primary screen, JMH597 strain, luminescence/OD600 ratio. Vibrio harveyi JMH597 AI-2 luminescence/OD600 ratio, 9 h; active compounds read low; strain lacks LuxN and CqsS sensors; 0 = neutral-control median. 300,000 compounds, 0.4% hits. activity change, % at 7.5 µM. AID 2094, 2009; in the data active means activity change below about -75%, passing the limit was not always enough;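 further: luminescence divided by OD600 gain over 9 h not by final OD600 alone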
# MC4R barr agon = MC4R agonists recruiting beta-arrestin, primary screen, cell-based, luminescence, agonist arm of biased-ligand search. Melanocortin receptor 4 (Homo sapiens), P32245. U2OS MC4R beta-arrestin complementation; percent of melanotan II response, DMSO zero. activation, % at 8.9 µM. 360,000 compounds, 0.98% hits. AID 540308, 2011;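 active means activation above a per-plate cutoff, the mean activation of sample wells on that plate plus 3 SD, cut at about 8% in these data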
# cAMP nonselect = nonselective cAMP signaling inhibitors, parental cells, counter-screen for MC4R biased antagonist project, cell-based, TR-FRET, U2OS, forskolin, triplicate | LANCE TR-FRET | shares compounds with MC4R antagonist | 1,600 compounds, 26% hits | inhibition, % at 6.5 µM | AID 602193, 2012;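 active means mean inhibition over triplicates above the low-control well mean plus 3 SD, set per campaign, cut at about 13% in these data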;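 further: signal is single emission at 671 nm which falls as cellular cAMP rises; 0% = forskolin-stimulated wells and 100% = buffer without forskolin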
# MC4R cAMP antag = MC4R cAMP antagonists, retest, confirmation, cell-based, TR-FRET. shares compounds with MC4R antagonist. MC4R-expressing cells, MTII-stimulated cAMP. inhibition, % at 6.5 µM. 1,600 compounds, 27% hits; in the data active means inhibition above about 29%;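 further: 0% = agonist stimulated wells alone and 100% = agonist stimulated wells plus saturating reference antagonist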
# Numbers without * were called inactive; . = not tested or not shown. Compounds with a hit are over-represented: about 1.8% of the library has one in this group of screens.
SMILES,MC4R antagonist,NTR1 ag,AI-2 QS mod,MC4R barr agon,cAMP nonselect,MC4R cAMP antag
CC(C)C[C@H](NC(=O)c1[nH]cnc1C(=O)Nc1ccc(CNC(=O)OC(C)(C)C)cc1)C(=O)OCc1ccccc1,61*,18,-19,4,18*,37*
N#Cc1cccc(C(c2nnnn2CCc2ccccc2)N2CCN(C3CCCCC3)CC2)c1 (stereo not given),29*,1,3,2,3,3
COC(=O)Nc1nnc(COc2cccc(C)c2)s1,17,0,-72,-2,.,.
Cc1ccc2c(C)c(C(=O)Nc3ccc(S(N)(=O)=O)cc3)oc2c1C,4,1,2,4,.,.
COC(=O)COc1ccc(S(=O)(=O)Nc2ccccc2C(=O)OC)cc1,35*,7,27,-1,21*,35*
O=C1OC(c2ccccc2)(c2ccccc2)c2ccccc21,-1,.,.,0,.,.
CN(C(=O)COn1nnc2ccc(Cl)cc21)C1CCS(=O)(=O)C1 (stereo not given),-1,3,.,1,.,.
N#Cc1c(N2CCSCC2)nsc1-c1ccccc1Cl,29*,.,9,-2,24*,47*
COc1ccc(NC(=O)/C(C#N)=C\c2ccc(N3CCOCC3)o2)cc1,-5,-2,9,-1,.,.
O=C(CNC(=O)c1ccc(Cl)cc1Cl)OCC(=O)N1CCCC1=O,35*,1,16,-2,19*,30*
CCCC(=O)Nc1cccc(-c2nc3ccccc3o2)c1,0,-2,10,-2,.,.
Cc1cccc(NC(=O)CSc2nnc(CSc3nc(C)cc(C)n3)o2)c1,0,-1,23,1,.,.
O=C(OC1CCOC1=O)c1ccccc1C(=O)c1ccc(Cl)c([N+](=O)[O-])c1 (stereo not given),23,9,.,0,.,.
Cc1ccc(S(=O)(=O)NCC(=O)OCc2nnc(-c3ccccc3)o2)cc1C,29*,2,11,-3,20*,41*
COc1ccc(C(=O)Nc2ccc3c(c2)OCCO3)cc1Br,-5,0,10,0,.,.
Cc1cccc2cc(C#N)c(SCC(=O)NCc3cccs3)nc12,39*,-1,8,3,41*,80*
NS(=O)(=O)c1ccc(CNC(=O)c2cc(-c3cccnc3)nc3ccc(Cl)cc23)cc1,1,4,1,-1,.,.
NS(=O)(=O)c1ccc(NS(=O)(=O)c2ccc3c(c2)OCCO3)cc1,30*,-1,25,-1,-5,-10
COc1ccccc1-c1cc(SC)c(C#N)c(=O)o1,50*,2,4,-2,23*,38*
CN1CCN(C(=O)/C=C/c2cn(-c3ccccc3)nc2-c2ccc3c(c2)OCCO3)CC1,36*,2,-3,-1,7,23
CCOc1ccc(Cn2nnc(C(=O)Nc3cc(OC)cc(OC)c3)c2N)cc1,6,-2,16,8,.,.
Cc1c(Br)c([N+](=O)[O-])nn1CC(=O)N1CCc2ccccc21,30*,-1,13,0,-1,4
O=C(Nc1ccncc1)c1cccc(F)c1,0,-4,7,-1,.,.
O=[N+]([O-])c1ccc(Sc2cccc[n+]2[O-])c2nonc12,48*,.,-129*,-3,42*,60*
ON=C1c2ccccc2-c2cc(Br)ccc21,6,.,.,1,.,.
SMILES,MC4R antagonist,NTR1 ag,AI-2 QS mod,MC4R barr agon,cAMP nonselect,MC4R cAMP antag
N#C/C(=C/c1ccc(N2CCCCC2)o1)C(=O)Nc1ccc2ccccc2c1,29*,.,5,-3,-3,13
O=C(c1cc(-c2cccs2)nn1-c1ccccc1)N1CCN(S(=O)(=O)c2ccccc2)CC1,29*,3,10,-2,3,8
COc1ccccc1NS(=O)(=O)c1ccc2oc(SC3CCOC3=O)nc2c1 (stereo not given),44*,18,7,-2,36*,67*
COCCn1c(SCC(=O)NC2CCCC2)nnc1-c1ccco1,6,-1,9,-2,.,.
O=C(NC(c1ccc(F)cc1)c1ccc2ccccc2n1)C1CCN(CCOc2ccc(F)cc2)CC1 (stereo not given),10,.,.,1,.,.
Cc1ccc2c(c1)c1c3n2CCN(C(=O)CN2CCN(C)CC2)C3CCC1 (stereo not given),-6,-3,-5,-2,.,.
CCN(c1ccc(OCC(=O)OCC(=O)c2c(N)n(C)c(=O)n(C)c2=O)cc1)S(=O)(=O)c1ccccc1,42*,5,12,-2,9,19
Cn1c(SCc2ccccc2)nnc1-c1ccc2c(c1)OCO2,4,0,17,0,.,.
COC(=O)c1cc2c(ccn2-c2ccc(F)cc2)n1CC(=O)OC(C)C,31*,2,20,0,4,2
CCCN(C(=O)CSc1nc(C2CC2)n(-c2ccccc2)n1)C1CCS(=O)(=O)C1 (stereo not given),-1,15,.,-1,.,.
O=C(Nc1nnc(-c2ccccc2)s1)c1cc(S(=O)(=O)N2CCOCC2)c(Cl)cc1Cl,32*,2,6,-2,11,26
COc1cc(NC(=O)COc2ccccc2)ccc1NC(=O)c1ccco1,4,1,-5,1,.,.
Cc1ccc(C)c(OCC(=O)N(Cc2ccccc2)c2c(N)n(Cc3ccccc3)c(=O)[nH]c2=O)c1,3,.,.,-1,.,.
Cc1c(C(=O)NCc2ccc(F)cc2)oc2ccc(S(=O)(=O)N3CCOCC3)cc12,32*,-1,2,2,-1,-1
COc1ccc(CNC(=O)[C@H](Cc2c[nH]c3ccccc23)NC(=O)[C@@H]2Cc3ccccc3CN2)cc1,31*,1,40,-1,-2,11
COC(=O)[C@@]12CCCN1[C@H](c1ccc(-c3ccc4c(c3)OCO4)cc1)[C@H]1C(=O)N(C)C(=O)[C@H]12,-2,4,.,1,.,.
CC(=O)NC(CC(=O)OCC(=O)c1c(N)n(C)c(=O)n(C)c1=O)c1ccccc1 (stereo not given),30*,1,27,-2,7,5
O=C(CCCc1nc2ccccc2s1)NCc1cccnc1,29*,-1,-17,-1,0,0
CCn1ccnc1CNC(=O)C1CCC(=O)N(Cc2ccccc2F)C1 (stereo not given),0,0,17,0,.,.
O=C(CCN1C(=O)/C(=C/c2ccc(F)cc2)SC1=S)Nc1cccnc1,5,4,14,0,.,.

# Compound activity deposited in PubChem by several laboratories.
